MC4R antagonist: antagonists of human melanocortin 4 receptor (MC4R); 360,000 compounds, 0.48% hits; P32245; inhibition, % at 6.5 µM; MC4R-expressing cells, MTII-stimulated cAMP, LANCE TR-FRET; AID 540295;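 active means inhibition above its plate's cutoff, the mean of tested wells on that plate plus 3 SD, cut at about 29% in these data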;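 further: 0% = Melanotan II alone and 100% = Melanotan II plus saturating MCL0020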
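Assay system: U2OS cells stably expressing human melanocortin 4 receptor (MC4R) / Dosing: 6.5 µM / Timing: compound 30 min, challenge 1 h, detection 1 h / Measured by: Eu-cAMP/anti-cAMP TR-FRET, emission 671 nm / Replicates: singlicate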
EP2 antag: inhibitors of human EP2 prostaglandin E2 receptor | AID 1422 | C6 glioma cells expressing human EP2, cAMP TR-FRET; cells stimulated with saturating PGE2 | P43116 | 260,000 compounds, 0.52% hits | inhibition, % at 25 µM;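 active means percent inhibition above 40 after rounding to a whole number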;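 further: rat C6 glioma host cells with rolipram phosphodiesterase inhibitor present; the protocol text gives 20 µM as final concentration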
T cell modulator: modulates CD8 T cell binding to vesicles | response (vesicle binding), % at 7 µM | 2C CD8+ T cell-vesicle binding, flow cytometry; hits give low values | 330,000 compounds, 0.068% hits;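 active means response, share of CD8 T cells binding vesicles, and their 90th percentile fluorescence all below set limits, cut at about 80% in these data, passing the limit was not always enough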;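 further: values below 100% mean blocked vesicle binding to the CD8+ T cells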
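Benchmarks: naked versus QL9-loaded vesicles / Assay system: purified 2C TCR transgenic mouse naive CD8+ T cells / Technique: high-throughput flow cytometry with anti-B7-1 and anti-CD8 staining / Timing: Cell–vesicle co-incubation 1.5 h at 37 °C, staining 20 min on ice / Read-out: percent CD8+ FL2 mean versus row control / Probe or stimulus: QL9-loaded Drosophila micro-vesicles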
Granule exo inh: blocks lytic granule exocytosis; TALL-104 LAMP-1 surface exposure, flow cytometry; cells stimulated with thapsigargin and PMA; inhibition, % at 10 µM; 360,000 compounds, 0.66% hits; AID 651702;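 active means inhibition above about 55%, limit read from the data; inconclusive means no clear call, values can overlap the other calls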
EP2 mod: EP2 receptor (human) modulation; P43116; EP2-expressing cells, cAMP HTRF FRET, PGE2 co-stimulation; induction, % at 25 µM; 260,000 compounds, 0.83% hits; AID 940;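 active means compounds whose cAMP rise, as percent of the full-agonist control response, exceeds 60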;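 further: rat C6 glioma line stably carrying human EP2 under a CMV promoter; the protocol text gives 20 µM as final concentration; 100% = response of wells given 1 µM PGE2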
MC4R ag barr: activates human MC4R beta-arrestin recruitment. P32245. U2OS MC4R beta-arrestin complementation, luminescence; percent of melanotan II response, DMSO zero. 360,000 compounds, 0.98% hits. activation, % at 8.9 µM;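 active means activation above a per-plate cutoff, the mean activation of sample wells on that plate plus 3 SD, cut at about 8% in these data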
MC4R barr ag: human MC4R beta-arrestin agonism confirmation; activation, % at 8.9 µM; U2OS MC4R beta-arrestin recruitment, luminescence; scaled DMSO 0%, Melanotan II 100%; AID 602192; 2,400 compounds, 31% hits; shares compounds with MC4R ag barr;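 active means mean activation across replicates above the hit cutoff set in the earlier primary screen, cut at about 8% in these data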
MOR DOR agonist: activates mu-delta opioid heterodimer, MC4R agonist counter-screen; shares compounds with MC4R ag barr; U2OS PathHunter beta-arrestin, beta-gal luminescence; percent of deltorphin B response, DMSO zero; activation, % at 9.2 µM; 2,400 compounds, 5.8% hits;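 active means mean activation across replicates exceeds the hit threshold derived in the earlier primary screen, cut at about 18% in these data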;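 further: 100% = deltorphin B at 0.9 µM final and 0% = DMSO alone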
Target sequence (P35372 whole entry, looked up): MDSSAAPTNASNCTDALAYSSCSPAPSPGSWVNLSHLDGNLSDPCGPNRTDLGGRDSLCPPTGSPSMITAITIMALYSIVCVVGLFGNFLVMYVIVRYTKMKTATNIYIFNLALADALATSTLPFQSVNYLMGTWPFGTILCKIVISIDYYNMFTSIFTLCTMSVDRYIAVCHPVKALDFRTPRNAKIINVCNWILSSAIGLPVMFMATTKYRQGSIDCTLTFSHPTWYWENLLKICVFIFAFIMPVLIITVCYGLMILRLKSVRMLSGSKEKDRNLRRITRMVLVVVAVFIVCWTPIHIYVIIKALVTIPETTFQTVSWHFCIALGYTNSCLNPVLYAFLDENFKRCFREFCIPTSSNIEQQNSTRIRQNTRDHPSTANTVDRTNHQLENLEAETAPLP
Target sequence (P41143 whole entry, looked up): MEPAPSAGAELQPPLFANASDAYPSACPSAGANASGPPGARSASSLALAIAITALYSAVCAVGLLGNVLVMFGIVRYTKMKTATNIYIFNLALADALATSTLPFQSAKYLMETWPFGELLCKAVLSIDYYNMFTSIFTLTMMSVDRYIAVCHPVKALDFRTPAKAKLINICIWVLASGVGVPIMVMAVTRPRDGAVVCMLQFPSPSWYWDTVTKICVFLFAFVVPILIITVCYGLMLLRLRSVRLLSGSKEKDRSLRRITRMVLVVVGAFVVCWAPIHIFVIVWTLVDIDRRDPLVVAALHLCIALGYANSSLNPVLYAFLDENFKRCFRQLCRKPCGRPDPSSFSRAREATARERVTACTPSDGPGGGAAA
* marks the source's active call; other numbers are inactive results; i = inactive; ? = inconclusive; . = no result shown; ! = a repeat was not active. Most compounds without a hit are left out; they make up all but 2.6% or so of the library.

SMILES	MC4R antagonist	EP2 antag	T cell modulator	Granule exo inh	EP2 mod	MC4R ag barr	MC4R barr ag	MOR DOR agonist
CC(C)C(=O)N(Nc1nc2ccccc2s1)C(=O)C(C)C	5	0	305	-2	27	0	.	.
CSc1ccc2c(c1)C(N1CCN(C)CC1)Cc1ccccc1S2 (stereo not drawn)	-1	16	381	21	-24	11*!	6	8
O=C1CSc2ccc(C(=O)Nc3cccc(S(=O)(=O)Nc4ccc(Br)cc4)c3)cc2N1	25	16	186	63*	-63	11*	3	4
CSc1c(CC(=O)NCCCO)n(Cc2ccccc2)c2ccccc12	2	.	163	-4	.	0	.	.
COc1cccc(-c2cnc3c(NC(C)=O)cc(-c4cccc(NS(C)(=O)=O)c4)cn23)c1	11	.	.	7	.	8	.	.
COc1cccc(-c2nc(NCc3cccnc3)c3ccccc3n2)c1O	1	.	237	-1	.	16*	6	8
Cc1ccc(C(=O)N(Nc2nc3ccccc3s2)C(=O)c2ccc(C)cc2)cc1	8	11	228	-1	40	25*	14*	6
Cc1ccc(C)c(NC(=O)C(=O)NCc2ccccn2)c1	-1	7	347	-1	7	-1	.	.
Cc1cc(C)cc(OCc2nnc(SCC(=O)N3CCN(c4ccccc4)CC3)o2)c1	0	7	190	-6	17	10.0*	4	12
COc1ccc2nc(NC(=O)CSc3nc4cccnc4n3C)sc2c1	7	10	624	-3	-1	17*	37*	7
N=C(N)c1ccc(N=Nc2c(O)ccc3c2[nH]c2ccccc23)cc1	0	51*	.	0	-23	10.0*	10*	17
OC(c1cccc(Cl)c1)c1ncc(-c2ccc(Oc3ccccc3)cc2)[nH]1 (stereo not drawn)	2	.	.	36	.	2	.	.
CCOc1cc(/C=C2\CCn3c2nc2cc(Cl)ccc2c3=O)ccc1O	11	.	425	-8	.	12*	9.2*	2
Cc1ccc(-c2nc3ccccc3s2)cc1NC(=O)c1cc(-n2cnnc2)ccc1Cl	14	9	593	-1	7	11*	0	3
O=C(N/N=C1\CC(c2ccccc2)Oc2ccccc21)c1ccc(O)cc1 (stereo not drawn)	9	.	711	-9	.	0	.	.
CC(=O)OC1CCC2(C)C(=CCC3C2CCC2(C)C3CC3OC4(CCC(C)CN4)C(C)C32)C1 (stereo not drawn)	1	12	.	12	12	0	.	.
O=C(NC(=S)NCc1ccc(-c2nc3ccccc3s2)cc1)c1ccco1	-2	12	332	-1	-8	28*	6	2
C=CCNC(=S)N/N=C/c1ccc(-c2cc(Cl)ccc2Cl)o1	-5	10	267	-5	2	1	.	.
COc1cc(/C=N/NC(=O)c2sc3nc(C)cc(C)c3c2N)ccc1O	1	15	234	2	-41	16*	1	3
CCOC(CNC(=O)c1ccc(N2CCc3ccccc32)c([N+](=O)[O-])c1)OCC	-6	9	128	-2	-39	-4	.	.
Cc1ccc(C)n1NC(=O)c1ccccc1Cl	14	11	192	-2	6	-2	.	.
O=C(/C=C/c1ccc(Br)cc1)N1CCN(c2cccc(C(F)(F)F)c2)CC1	11	5	266	-29	-6	14*	-3	5
Cc1cccc(CCNC(=O)CC2C(=O)NCCN2CC2CCCCC2)n1 (stereo not drawn)	15	5	343	-1	20	-1	.	.
O=C(NC(=S)Nc1ccc(NC(=O)c2cccs2)cc1)c1ccco1	-1	11	0	-1	-57	-1	.	.
Cc1cc(C)cc(NC(=S)N2CCN(c3ncc(C(F)(F)F)cc3Cl)CC2)c1	3	10	422	4	13	17*	4	3
SMILES	MC4R antagonist	EP2 antag	T cell modulator	Granule exo inh	EP2 mod	MC4R ag barr	MC4R barr ag	MOR DOR agonist
C=CCn1c(SCC(=O)NC(=O)NCc2ccco2)nc2sc(C)c(C)c2c1=O	-5	13	662	-1	13	11*	10*	6
C=CCNC(=S)N/N=C/c1ccc(-c2ccc(Cl)cc2Cl)o1	0	.	161	?	.	10*	7	5
O=C(O)/C=C/C(=O)Nc1ccc(C2(c3ccc(NC(=O)/C=C/C(=O)O)cc3)c3ccccc3-c3ccccc32)cc1	-1	.	297	-4	.	53*	1	1
COc1cccc(-c2cc(NC=O)c3ncc(-c4ccc(F)c(Cl)c4)n3c2)c1	8	.	.	26	.	16*	10*	6
COc1ccc(-c2cc(C#N)nc(Oc3ccc(Cl)cc3)n2)cc1	2	34	296	2	-39	11*	2	3
NS(=O)(=O)c1ccc(NC(=S)N2CCN(c3ccc(Cl)c(Cl)c3)CC2)cc1	-3	9	272	-2	-80	12*	-3	3
O=C(O)/C=C/c1cccc(NC(=O)c2ccc(Cl)cc2)c1	3	10	250	4	30	-2	.	.
CCOC(=O)Cc1ccc(Nc2nc(NCc3cccs3)nc3ccsc23)cc1	-3	.	.	2	.	15*	-4	5
O=C(CSc1nnc(COc2ccccc2)o1)N1CCN(c2ccccc2)CC1	26	7	556	7	28	1	.	.
S=c1[nH]cc(-c2ccc(Cl)cc2)n1Cc1ccccc1	-2	5	i	-1	-2	19*	3	11
Cc1cc(C)c2c(N)c(C(=O)Nc3ccccc3C)sc2n1	.	15	.	.	-27	.	.	.
CCOc1ccccc1NC(=O)CCNS(=O)(=O)c1ccccc1	9	.	244	3	.	0	.	.
C#CCOCCOCCOCCNc1nc(N2CCN(C(=O)[C@H](CCC(=O)O)n3cc(C(N)Cc4ccc(O)cc4)nn3)CC2)nc(N2CCN(C(=O)[C@H](Cc3ccc(O)cc3)n3cc(C(N)[C@H](C)CC)nn3)CC2)n1 (stereo partly drawn)	.	0	.	.	10	.	.	.
CCOc1nc(C)cc(C)c1S(=O)(=O)c1cccc(Cl)c1	10	.	365	0	.	0	.	.
COc1ccc(S(=O)(=O)N2CCC(C(=O)Oc3c(OC)cccc3OC)CC2)cc1OC	-6	.	i	-8	.	-1	.	.
CN1C(=O)[C@H]2[C@@H](c3ccc(C(F)(F)F)cc3)N[C@]3(CCCN(Cc4ccc(F)cc4)C3=O)[C@H]2C1=O	20	.	.	-1	.	-1	.	.
CCCCNC(=S)N(C)/N=C/c1ccc(OCC(=O)Nc2c(C)cc(C)cc2C)c(OC)c1	12	5	199	3	-25	14*	11*	8
O=C(Nc1nnc(C2CC2)s1)c1ccc(Cl)c(S(=O)(=O)N2CCc3ccccc3C2)c1	2	30	181	5	-49	11*	4	6
